The record followed here is ChEMBL document CHEMBL3244342, “Haloacetamido analogues of 2-amino-2-deoxy-D-glucose and 2-amino-2-deoxy-D-galactose. Syntheses and effects on the Friend murine erythroleukemia” (J Med Chem, 1978).

Structures are written as SMILES. Active and inactive are the calls of the source. The calls are words filed in the database; no cut-off is given here.

For series [1], the system named is Leukemia cell. Description: Antitumor activity against DBA/2J mouse Friend erythroleukemia cells allografted ip dosed DBA/2 mouse assessed as increase in host survival time administered on days 1, 2 and 3 after tumor transplantation. The series is classed as functional, organism-based.
For series [2], the system named is Leukemia cell. Description: Induction of cell differentiation in DBA/2J mouse Friend erythroleukemia cells assessed as proportion of hemoglobin containing cells at IC50 concentration for antiproliferative effect after 3 days by benzidine peroxide staining. The format is functional, cell-based. The essentials: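 Exponentially growing cells seeded at 10^5 cells/mL in DMEM with 10% fetal calf serum at 37 °C and 10% CO2, incubated 3 days with the analogue. Ethanol vehicle final ≤0.125%. Hemoglobin-containing cells scored by benzidine peroxide stain. Controls received no drug or the inducer bis(acetyl)diaminopentane.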

Series [3] is described as follows: Toxicity in ip dosed BDF1 mouse assessed as animal killed administered as single dose. The note with it: in vivo.
The nature of series [4]: Antiproliferative activity against DBA/2J mouse Friend erythroleukemia cells after 3 days by cell counter. The format is functional, cell-based. The note with it: Leukemia cell, 72 h. The procedure, abridged: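 Log-phase suspension cultures in DMEM with 10% fetal calf serum, penicillin/streptomycin, 37 °C, 10% CO2, seeded at 10^5 cells/mL. Continuous exposure to a range of concentrations for 3 days. Water-insoluble agents given in ethanol (final ≤0.125%). Cells counted by Coulter counter. IC50 is the concentration giving 50% inhibition of multiplication versus vehicle-treated controls.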

Series [5] can be described thus: Inhibition of bis(acetyl)diaminopentane-induced cell differentiation in DBA/2J mouse Friend erythroleukemia cells assessed as proportion of hemoglobin containing cells at 1 mM after 3 days by benzidine peroxide staining (reference value: 82.2 +/- 2.4%). The format is functional. The following applies: Leukemia cell, 72 h.
Series [6] is described as follows: Inhibition of cell growth of DBA/2J mouse Friend erythroleukemia cells at 1 mM after 3 days in presence of bis(acetyl)diaminopentane. The format is functional. The following applies: Leukemia cell, 72 h. The essentials:
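Log-phase Friend erythroleukemia cells (DBA/2J origin) were seeded at 10⁵ cells/mL in DMEM plus 10% fetal calf serum at 37 °C under 10% CO₂. Analogue at 1 mM was combined with the inducer bis(acetyl)diaminopentane at 4.5 mM. After 3 days, cell numbers were counted with a Coulter counter to give percent cytostasis.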

The nature of series [7]: Inhibition of cell growth of DBA/2J mouse Friend erythroleukemia cells at 4 uM after 3 days in presence of bis(acetyl)diaminopentane. The format is functional. The following applies: Leukemia cell, 72 h. The essentials:
(§1)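 Exponentially growing cells seeded at 10^5 cells/mL, exposed for 3 days to 4.5 mM bis(acetyl)diaminopentane together with the analogue. Cell numbers counted by Coulter counter. Cytostasis expressed relative to untreated control cultures.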

Series [8] is described as follows: Inhibition of cell growth of DBA/2J mouse Friend erythroleukemia cells at 0.4 mM after 3 days in presence of bis(acetyl)diaminopentane. The format is functional. The following applies: Leukemia cell, 72 h. The essentials:
as §1

Series [9] is described as follows: Bis(acetyl)diaminopentane-induced cell differentiation in DBA/2J mouse Friend erythroleukemia cells assessed as proportion of hemoglobin containing cells at 0.4 mM after 3 days by benzidine peroxide staining (reference value: 82.2 +/- 2.4%). The following applies: Leukemia cell, 72 h.

The term LD50 denotes the dose expected to kill half of the subjects tested. Broadly, the IC50 is the concentration that inhibits the measured activity by half. Low readings indicate inhibition by little substance, high ones a need for much substance. Broadly, the inhibition is the drop in the measured response relative to a control, in per cent.

On to `CC(=O)OC[C@H]1O[C@@H](OC(C)=O)[C@H](NC(=O)CBr)[C@@H](OC(C)=O)[C@@H]1OC(C)=O`, for which the outcome with Leukemia cell [1] and with Leukemia cell [2] was inactive. Further, the LD50 in [3] amounted to 210 µmol/kg. In series [4], this molecule gave an IC50 of 3 µM.

On to `NC(=O)CCl`, for which, in the series on Leukemia cell [1], the result was inactive. This molecule also gave a half-inhibitory concentration (IC50) in series [4] of 200 µM.

On to `O=C(O)CF` [FLUOROACETATE], for which the outcome with Leukemia cell [1] was inactive. Moreover, the LD50 in series [3] was found to be 100 µmol/kg.

For the molecule `CC(=O)OC[C@H]1O[C@@H](OC(C)=O)[C@H](NC(=O)CF)[C@@H](OC(C)=O)[C@@H]1OC(C)=O`, the result in the series with Leukemia cell [1] and in the series with Leukemia cell [2] was inactive. Besides, in series [3], the LD50 was determined as 170 µmol/kg. The IC50 in series [4] turned out to be 60 µM.

For `O=C(CF)N[C@@H]1[C@@H](O)[C@@H](O)[C@@H](CO)O[C@H]1O`, the outcome in the series with Leukemia cell [1] was inactive. In addition, the LD50 in [3] was 740 µmol/kg.

On to `CC(=O)OC[C@H]1O[C@@H](OC(C)=O)[C@H](NC(=O)CF)[C@@H](OC(C)=O)[C@H]1OC(C)=O`, for which the outcome in the series on Leukemia cell [1] and with Leukemia cell [2] was inactive. Further, the LD50 in series [3] was determined as 980 µmol/kg. The molecule also came in with an IC50 in [4] of 60 µM.

Consider `O=C(CBr)N[C@@H]1[C@@H](O)[C@H](O)[C@@H](CO)O[C@H]1O`, for which, in the series on Leukemia cell [1], the result was inactive. Besides, the LD50 in series [3] was more than 2400 µmol/kg.

Consider `O=C(CF)N[C@@H]1[C@@H](O)[C@H](O)[C@@H](CO)O[C@H]1O`, for which the outcome with Leukemia cell [1] and in the series with Leukemia cell [2] was inactive. Further, the values for the inhibition at 1000 µM in series [5] and in series [6] were 69.5% and 83%, respectively. For the same molecule, the LD50 in [3] was determined as 180 µmol/kg. Moreover, the IC50 in [4] was 1000 µM.

Turning to `CC(=O)OC[C@H]1O[C@@H](OC(C)=O)[C@H](NC(=O)CBr)[C@@H](OC(C)=O)[C@H]1OC(C)=O`, the inhibition at 4 µM in [7] came out at 83%. The outcome with Leukemia cell [1] and in the series on Leukemia cell [2] was inactive. For the same molecule, the LD50 in series [3] is 220 µmol/kg. Moreover, the IC50 in [4] stood at 4 µM.

In the case of `O=C(CCl)N[C@@H]1[C@@H](O)[C@H](O)[C@@H](CO)O[C@H]1O`, the inhibition at 400 µM in series [8] came out at 83%. The outcome with Leukemia cell [1] and in the series with Leukemia cell [2] was inactive. The benzidine-positive cells % at 400 µM in series [9] is 24%. Moreover, the LD50 in series [3] stood at 2000 µmol/kg. Moreover, in series [4], half-maximal inhibition (IC50) was put at 400 µM.

Take `CC(=O)N[C@H]1[C@H](OC(C)=O)O[C@H](COC(C)=O)[C@@H](OC(C)=O)[C@@H]1OC(C)=O`: the outcome with Leukemia cell [1] was inactive. For the same molecule, the IC50 in series [4] was 400 µM.

On to `O=C(CCl)N[C@@H]1[C@@H](O)[C@@H](O)[C@@H](CO)O[C@H]1O`, for which the result with Leukemia cell [1] was inactive. Moreover, the LD50 in series [3] amounted to 1500 µmol/kg.

Consider `CC(=O)OC[C@H]1O[C@@H](OC(C)=O)[C@H](NC(=O)CCl)[C@@H](OC(C)=O)[C@@H]1OC(C)=O`, for which the result in the series with Leukemia cell [1] and in the series on Leukemia cell [2] was inactive. Besides, the LD50 in series [3] was 940 µmol/kg. This molecule displayed an IC50 in series [4] of 8 µM.

`O=C(CBr)N[C@@H]1[C@@H](O)[C@@H](O)[C@@H](CO)O[C@H]1O`: the result in the series with Leukemia cell [1] was inactive. In addition, the LD50 in series [3] is 1700 µmol/kg.

Turning to `CC(=O)OC[C@H]1O[C@@H](OC(C)=O)[C@H](NC(=O)CCl)[C@@H](OC(C)=O)[C@H]1OC(C)=O`, the outcome with Leukemia cell [1] and in the series on Leukemia cell [2] was inactive. The LD50 in series [3] was 670 µmol/kg. In series [4], this molecule registered an IC50 of 15 µM.
